From ChEMBL document CHEMBL1134951, “Substituted uracil derivatives as potent inhibitors of poly(ADP-ribose)polymerase-1 (PARP-1)” (Bioorg Med Chem Lett, 2002)
Values after ≈ are worked out from the molar mass of the structure shown. Values joined by “and” are separate entries in the source; they are usually repeats but may differ in a detail not shown here. Equal entries are not always repeated.

How the values were obtained:
[1] = molecular target: T1, Poly [ADP-ribose] polymerase 1 (Homo sapiens, UniProt P09874); test: Inhibitory activity against human recombinant PARP-1
T1 sequence (P09874 whole entry): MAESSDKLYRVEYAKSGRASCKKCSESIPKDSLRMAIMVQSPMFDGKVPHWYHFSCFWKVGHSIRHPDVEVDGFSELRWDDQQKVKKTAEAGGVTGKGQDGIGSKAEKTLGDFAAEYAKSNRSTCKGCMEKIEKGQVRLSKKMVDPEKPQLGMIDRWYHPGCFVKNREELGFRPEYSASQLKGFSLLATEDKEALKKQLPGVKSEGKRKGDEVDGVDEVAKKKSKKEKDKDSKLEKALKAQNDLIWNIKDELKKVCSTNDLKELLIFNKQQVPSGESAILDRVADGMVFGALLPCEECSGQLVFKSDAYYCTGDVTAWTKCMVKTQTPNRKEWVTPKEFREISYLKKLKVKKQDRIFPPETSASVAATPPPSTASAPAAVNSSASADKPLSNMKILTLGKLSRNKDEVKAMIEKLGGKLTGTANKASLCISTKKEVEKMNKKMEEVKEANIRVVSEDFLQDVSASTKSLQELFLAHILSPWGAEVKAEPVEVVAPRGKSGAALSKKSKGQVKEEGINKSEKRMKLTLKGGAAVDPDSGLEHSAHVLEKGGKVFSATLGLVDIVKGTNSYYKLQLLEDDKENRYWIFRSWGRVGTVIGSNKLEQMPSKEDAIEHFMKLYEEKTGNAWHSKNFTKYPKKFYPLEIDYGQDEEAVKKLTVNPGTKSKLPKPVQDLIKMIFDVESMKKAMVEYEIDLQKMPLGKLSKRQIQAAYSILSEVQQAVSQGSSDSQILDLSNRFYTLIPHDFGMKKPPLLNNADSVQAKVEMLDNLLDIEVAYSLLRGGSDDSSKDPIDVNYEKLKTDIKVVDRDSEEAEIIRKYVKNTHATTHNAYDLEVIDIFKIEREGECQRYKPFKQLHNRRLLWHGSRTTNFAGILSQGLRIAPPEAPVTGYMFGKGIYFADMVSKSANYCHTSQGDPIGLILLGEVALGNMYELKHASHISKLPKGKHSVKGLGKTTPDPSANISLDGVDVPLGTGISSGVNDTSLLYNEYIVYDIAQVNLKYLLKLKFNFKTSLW

[2] = Clearance was determined by administering the compound intravenously at a dose of 1 mg/kg in male wistar rat; assay type: ADME, organism-based; design: dose 1 mg/kg, route intravenous; conditions: in vivo, iv
[3] = Half life was determined by administering the compound intravenously at a dose of 1 mg/kg in male wistar rat; assay type: ADME, organism-based; design: dose 1 mg/kg, route intravenous; conditions: in vivo, iv
Rattus norvegicus = test: Volume at steady state distribution by administering the compound intravenously at a dose of 1 mg/kg in male wistar rat was determined; assay type: ADME, organism-based; design: dose 1 mg/kg, route intravenous; conditions: in vivo, iv
[4] = Area under the curve was determined by administering the compound at a dose of 1 mg/kg intravenously in male wistar rat; assay type: ADME, organism-based; design: dose 1 mg/kg, route intravenous; conditions: in vivo, iv
[5] = molecular target: T1, Poly [ADP-ribose] polymerase 1; test: Concentration required to inhibit human recombinant Poly (ADP-ribose) polymerase 1 was determined using dose-response inhibition
How it was run: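 Purified recombinant human PARP-1 from a baculovirus (Bac-To-Bac) expression system. It ran 10 min at rt and was stopped with ice-cold 10% TCA. Precipitate was filtered, washed with ethanol and dried, then counted by scintillation. Read-out: IC50.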

[6] = Solubility in phosphate buffered saline (1% DMSO) at pH 6.5 (24 hr equilibration); assay type: physicochemical; conditions: buffer

SMILES | IC50 [1] | other results
O=C(CCn1c2c(c(=O)[nH]c1=O)CCCC2)NCC(=O)N1CCN(c2ccccc2)CC1 | 200 nM | –
O=C(CCn1c2c(c(=O)[nH]c1=O)CSCC2)NCC(=O)N1CCN(c2ncncn2)CC1 | 50 nM | –
O=C(CCn1c2c(c(=O)[nH]c1=O)CSCC2)NCC(=O)N1CCN(c2cc(C(F)(F)F)ccn2)CC1 | 20 nM | clearance [2]: 36.8 mL/min/kg; half-life [3]: 18 min; Vss (Rattus norvegicus): 0.42 L/kg; AUC [4]: 450 ng·h/mL
O=C(CCn1c2c(c(=O)[nH]c1=O)CSCC2)NCC(=O)c1ccc(Oc2ccccc2)cc1 | 30 nM | –
O=C(CCCCCn1c2c(c(=O)[nH]c1=O)CSCC2)NCC(=O)N1CCN(c2ncccn2)CC1 | 250 nM | –
O=C(CCn1c2c(c(=O)[nH]c1=O)CSCC2)NCC(=O)c1ccc(-c2cccnc2)cc1 | 12 nM | –
O=C(CCn1c2c(c(=O)[nH]c1=O)CCCC2)NCC(=O)c1ccc2ccccc2c1 | – | clearance [2]: 28.3 mL/min/kg; half-life [3]: 42 min; Vss (Rattus norvegicus): 0.5 L/kg; AUC [4]: 600 ng·h/mL
CN(CC(=O)c1ccc2ccccc2c1)C(=O)CCn1c2c(c(=O)[nH]c1=O)CCCC2 | 400 nM | –
O=C(CCn1c2c(c(=O)[nH]c1=O)CSCC2)NCC(=O)c1ccc(OC(F)F)cc1 | 30 nM | –
O=C(CCn1c2c(c(=O)[nH]c1=O)COCC2)NCC(=O)N1CCN(c2ncccn2)CC1 | 800 nM | –
O=C(Cn1c2c(c(=O)[nH]c1=O)CSCC2)NCCC(=O)N1CCN(c2ncccn2)CC1 | 60 nM | –
O=C(CCn1c2c(c(=O)[nH]c1=O)CSCC2)NCC(=O)c1ccc(N2CCCC2)cc1 | 12 nM | –
COc1ccc(N2CCN(C(=O)CNC(=O)CCn3c4c(c(=O)[nH]c3=O)CSCC4)CC2)cc1 | 20 nM and 25 nM | clearance [2]: > 75 mL/min/kg; half-life [3]: 12 min; Vss (Rattus norvegicus): 1.01 L/kg; AUC [4]: 160 ng·h/mL
O=C(CCn1c2c(c(=O)[nH]c1=O)CSCC2)NCC(=O)N1CCN(c2ccccc2)CC1 | – | clearance [2]: 72.2 mL/min/kg; half-life [3]: 24 min; IC50 [5]: 30 nM; Vss (Rattus norvegicus): 1.39 L/kg; Solubility [6]: 330 µg/mL (≈ 721 µM); AUC [4]: 230 ng·h/mL
O=C(CCn1c2c(c(=O)[nH]c1=O)CCCC2)NCC(=O)c1ccc(Br)cc1 | 80 nM | –
O=C(CCn1c2c(c(=O)[nH]c1=O)CSCC2)NCC(=O)c1ccc(Br)cc1 | 15 nM | –
O=C(CCn1c2c(c(=O)[nH]c1=O)CSCC2)NCC(=O)N1CCN(c2ncccc2C(F)(F)F)CC1 | 40 nM | clearance [2]: 71.7 mL/min/kg; AUC [4]: 230 ng·h/mL
O=C(CCn1c2c(c(=O)[nH]c1=O)CSCC2)NCC(=O)N1CCN(c2ncccn2)CC1 | – | clearance [2]: 33.5 mL/min/kg; half-life [3]: 12 min; Vss (Rattus norvegicus): 0.31 L/kg; AUC [4]: 520 ng·h/mL
O=C(CCn1c2c(c(=O)[nH]c1=O)CCCC2)NCC(=O)c1ccccc1 | 450 nM | –
O=C(CCn1c2c(c(=O)[nH]c1=O)CSCC2)NCC(=O)c1cccc(Br)c1 | 70 nM | –
O=C(CCn1c2c(c(=O)[nH]c1=O)CSCC2)NCC(=O)c1ccc(-c2cccnn2)cc1 | 25 nM | clearance [2]: 27.3 mL/min/kg; half-life [3]: 18 min; Vss (Rattus norvegicus): 0.27 L/kg; AUC [4]: 610 ng·h/mL

SMILES | IC50 [1] | other results
O=C(CCn1c2c(c(=O)[nH]c1=O)CSCC2)NCC(=O)c1ccc(OC(=O)c2ccccc2)cc1 | 30 nM | –
Nc1cccc(-c2ccc(C(=O)CNC(=O)CCn3c4c(c(=O)[nH]c3=O)CSCC4)cc2)c1 | 20 nM | –
O=C(CCn1c2c(c(=O)[nH]c1=O)CC=CCC2)NCC(=O)N1CCN(c2ncccn2)CC1 | 900 nM | –
O=C(CCn1c2c(c(=O)[nH]c1=O)CCCCC2)NCC(=O)N1CCN(c2ncccn2)CC1 | 900 nM | –
O=C(CCn1c2c(c(=O)[nH]c1=O)CSCC2)NCC(=O)c1cccc(-c2ccccc2)c1 | 70 nM | –
O=C(CCn1c2c(c(=O)[nH]c1=O)CSCC2)NCC(=O)N1CCN(c2cccnn2)CC1 | 20 nM | –
O=C(CCn1c2c(c(=O)[nH]c1=O)CSCC2)NCC(=O)N1CCN(c2ccncc2)CC1 | 40 nM | –
O=C(CCn1c2c(c(=O)[nH]c1=O)CSCC2)NCC(=O)c1ccc(Cl)cc1 | 60 nM | –
C=CCCc1c(CC=C)c(=O)[nH]c(=O)n1CCC(=O)NCC(=O)N1CCN(c2ncccn2)CC1 | > 5000 nM | –
O=C(CCn1c2c(c(=O)[nH]c1=O)CSCC2)NCC(=O)c1ccc(-c2ccccc2)cc1 | 20 nM | –
O=C(CCn1c2c(c(=O)[nH]c1=O)CSCC2)NCC(=O)c1ccc(-c2ccncc2)cc1 | 15 nM | –
O=C(CCn1c2c(c(=O)[nH]c1=O)CCCC2)NCC(=O)N1CCN(c2ncccn2)CC1 | 90 nM | –
COc1ccc(C(=O)CNC(=O)CCn2c3c(c(=O)[nH]c2=O)CSCC3)cc1 | 25 nM | –
O=C(CCn1c2c(c(=O)[nH]c1=O)CSCC2)NCC(=O)N1CCN(c2ccccn2)CC1 | 35 nM | clearance [2]: 51.8 mL/min/kg; half-life [3]: 72 min; Vss (Rattus norvegicus): 1.19 L/kg; AUC [4]: 320 ng·h/mL
O=C(Cn1c2c(c(=O)[nH]c1=O)CSCC2)NCC(=O)N1CCN(c2ncccn2)CC1 | 150 nM | –
Nc1cccnc1N1CCN(C(=O)CNC(=O)CCn2c3c(c(=O)[nH]c2=O)CSCC3)CC1 | 70 nM | –
COc1ccc(-c2ccc(C(=O)CNC(=O)CCn3c4c(c(=O)[nH]c3=O)CSCC4)cc2)cc1 | 15 nM | –
CC(CC(=O)NCC(=O)c1ccc2ccccc2c1)n1c2c(c(=O)[nH]c1=O)CCCC2 (stereo not given) | > 5000 nM | –
O=C(CCn1c2c(c(=O)[nH]c1=O)CSCC2)NCC(=O)c1ccc(-c2cncnc2)cc1 | 25 nM | –
COc1ccc(C(=O)CNC(=O)CCn2c3c(c(=O)[nH]c2=O)CCCC3)cc1 | 300 nM | –
